Measured values taken from ChEMBL document CHEMBL3352597, “Heck products of parthenolide and melampomagnolide-B as anticancer modulators that modify cell cycle progression” (Eur J Med Chem, 2014).
The source made the active and inactive calls. The calls are words filed in the database; no cut-off is given here.

Experiments:
Assay type in all cases: functional
[1] = system: U-251; experiment: Anticancer activity against human U251 cells
In short: (§1)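 NCI 60 human tumour cell line screen. A single-concentration pre-screen was run at 10^-5 M. Compounds selected from it were then tested at five concentrations, 10^-4 to 10^-8 M. Dose-response curves plotted cytotoxic effect against log10 of the drug concentration for each cell line. GI50 is the molar concentration giving 50% growth inhibition, and LC50 the concentration killing 50% of cells.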

[2] = Anticancer activity against human HCT15 cells
In short: (§2)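 NCI 60 human cancer cell line panel, multiple-dose testing at five concentrations (10^-4, 10^-5, 10^-6, 10^-7 and 10^-8 M). Dose-response curves plot cytotoxic effect against log10 of drug concentration for each cell line. GI50 is the molar concentration giving 50% growth inhibition; LC50 is the concentration killing 50% of cells.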

[3] = system: SK-MEL-2; experiment: Anticancer activity against human SK-MEL-2 cells; in short: as §2
[4] = system: TK-10; experiment: Anticancer activity against human TK10 cells; in short: as §1
[5] = system: M14; experiment: Anticancer activity against human M14 cells; in short: as §2
[6] = system: CCRF-CEM; experiment: Anticancer activity against human CCRF-CEM cells; in short: as §2
[7] = system: A498; experiment: Anticancer activity against human A498 cells; in short: as §2
[8] = Anticancer activity against human COLO205 cells; in short: as §2
[9] = Anticancer activity against human OVCAR4 cells; in short: as §2
[10] = system: K562; experiment: Anticancer activity against human K562 cells; in short: as §2
[11] = system: HT-29; experiment: Anticancer activity against human HT-29 cells; in short: as §2
[12] = Anticancer activity against human MOLT4 cells; in short: as §2
[13] = system: RXF 393; experiment: Anticancer activity against human RXF393 cells; in short: as §2
[14] = system: HOP-62; experiment: Anticancer activity against human HOP62 cells; in short: as §2
[15] = Anticancer activity against human Hs 578T cells; in short: as §2
[16] = Anticancer activity against human SF295 cells; in short: as §2
[17] = Anticancer activity against human UO31 cells; in short: as §1
[18] = system: IGROV-1; experiment: Anticancer activity against human IGROV1 cells; in short: as §2
[19] = Anticancer activity against human PC3 cells; in short: as §2
[20] = system: A549; experiment: Anticancer activity against human A549 cells; in short: as §2
[21] = Anticancer activity against human OVCAR5 cells; in short: as §2
[22] = system: SK-MEL-5; experiment: Anticancer activity against human SK-MEL-5 cells; in short: as §2
[23] = system: NCI-H23; experiment: Anticancer activity against human NCI-H23 cells; in short: as §2
[24] = system: CAKI-1; experiment: Anticancer activity against human CAKI-1 cells; in short: as §2
[25] = system: HL-60(TB); experiment: Anticancer activity against human HL-60(TB) cells; in short: as §2
[26] = system: MDA-MB-435; experiment: Anticancer activity against human MDA-MB-435 cells; in short: as §2
[27] = Anticancer activity against human BT549 cells; in short: as §2
[28] = system: NCI-H322M; experiment: Anticancer activity against human NCI-H322M cells after 48 hrs; in short: as §2
[29] = Anticancer activity against human HCT116 cells; in short: as §2
[30] = system: NCI-H226; experiment: Anticancer activity against human NCI-H226 cells; in short: as §2
[31] = system: SNB-75; experiment: Anticancer activity against human SNB75 cells; in short: as §1
[32] = system: SW-620; experiment: Anticancer activity against human SW620 cells; in short: as §1
[33] = Anticancer activity against human OVCAR8 cells; in short: as §2
[34] = system: MDA-MB-468; experiment: Anticancer activity against human MDA-MB-468 cells; in short: as §2
[35] = system: HCC 2998; experiment: Anticancer activity against human HCC2998 cells; in short: as §2
[36] = system: DU-145; experiment: Anticancer activity against human DU145 cells after 48 hrs; conditions: DU-145, 48 h; in short: as §2
[37] = Anticancer activity against human NCI-ADR-RES cells; in short: as §2
[38] = Anticancer activity against human SKOV3 cells; in short: as §2
[39] = system: KM12; experiment: Anticancer activity against human KM12 cells; in short: as §2
[40] = system: 786-0; experiment: Anticancer activity against human 786-0 cells; in short: as §2
[41] = system: NCI-H460; experiment: Anticancer activity against human NCI-H460 cells; in short: as §2
[42] = Anticancer activity against human RPMI8226 cells; in short: as §2
[43] = Anticancer activity against human SF539 cells; in short: as §2
[44] = system: SN12C; experiment: Anticancer activity against human SN12C cells; in short: as §2
[45] = Anticancer activity against human OVCAR3 cells; in short: as §2
[46] = Anticancer activity against human LOXIMVI cells; conditions: LOX IMVI; in short: as §2
[47] = system: UACC-62; experiment: Anticancer activity against human UACC62 cells; in short: as §1
[48] = system: MCF7; experiment: Anticancer activity against human MCF7 cells; in short: as §2
[49] = Anticancer activity against human UACC257 cells; in short: as §1
[50] = system: NCI-H522; experiment: Anticancer activity against human NCI-H522 cells; in short: as §2
[51] = system: T47D; experiment: Anticancer activity against human T47D cells; in short: as §1
[52] = system: MDA-MB-231; experiment: Anticancer activity against human MDA-MB-231 cells; in short: as §2
[53] = system: Malme-3M; experiment: Anticancer activity against human MALME-3M cells; in short: as §2
[54] = system: ACHN; experiment: Anticancer activity against human ACHN cells; in short: as §2
[55] = system: SK-MEL-28; experiment: Anticancer activity against human SK-MEL-28 cells; in short: as §2
[56] = system: SF-268; experiment: Anticancer activity against human SF268 cells; in short: as §2
[57] = system: SR; experiment: Anticancer activity against human SR cells; in short: as §1
[58] = system: SNB-19; experiment: Anticancer activity against human SNB19 cells; in short: as §2
[59] = read-out: LC50 (the source's name)

C/C1=C\CC[C@@]2(C)O[C@@H]2[C@H]2OC(=O)C(Cn3ccnc3I)[C@@H]2CC1 (stereo partly specified)
GI50 [1]: 36.7 µM | CC50 [1, 59]: > 100 µM | GI50 ([2]; HCT-15): 10.7 µM | CC50 ([2]; HCT-15, read-out: LC50 (the source's name)): 55.6 µM | GI50 [3]: 18.6 µM | CC50 [3, 59]: 66.1 µM | GI50 [4]: inactive | LC50 [4]: inactive | GI50 [5]: 16.5 µM | CC50 [5, 59]: 65.6 µM | GI50 [6]: 6.13 µM | CC50 [6, 59]: 79.6 µM | GI50 [7]: 45.2 µM | CC50 [7, 59]: > 100 µM | GI50 ([8]; COLO 205): 14.5 µM | CC50 ([8]; COLO 205, read-out: LC50 (the source's name)): 58.8 µM | GI50 ([9]; OVCAR-4): 13.2 µM | CC50 ([9]; OVCAR-4, read-out: LC50 (the source's name)): 60 µM | GI50 [10]: 7.36 µM | CC50 [10, 59]: 90 µM | GI50 [11]: 17.6 µM | CC50 [11, 59]: 61.5 µM | GI50 ([12]; MOLT-4): 19.6 µM | CC50 ([12]; MOLT-4, read-out: LC50 (the source's name)): 97.9 µM | GI50 [13]: inactive | LC50 [13]: inactive | GI50 [14]: 47.4 µM | CC50 [14, 59]: > 100 µM | GI50 [15]: 21.3 µM | CC50 [15, 59]: > 100 µM | GI50 ([16]; SF-295): 32.1 µM | CC50 ([16]; SF-295, read-out: LC50 (the source's name)): > 100 µM | GI50 ([17]; UO-31): 10.8 µM | CC50 ([17]; UO-31, read-out: LC50 (the source's name)): 50 µM | GI50 [18]: 20 µM | CC50 [18, 59]: 75.6 µM | GI50 ([19]; PC-3): 23.1 µM | CC50 ([19]; PC-3, read-out: LC50 (the source's name)): 100 µM | GI50 [20]: 19.8 µM | CC50 [20, 59]: > 100 µM | GI50 ([21]; OVCAR-5): 13.7 µM | CC50 ([21]; OVCAR-5, read-out: LC50 (the source's name)): 52.5 µM | GI50 [22]: 18.5 µM | LC50 [22]: 95.6 µM | GI50 [23]: 23.7 µM | CC50 [23, 59]: > 100 µM | GI50 [24]: 6.61 µM | CC50 [24, 59]: 49.5 µM | GI50 [25]: 6.9 µM | CC50 [25, 59]: 77.5 µM | GI50 [26]: 13.8 µM | CC50 [26, 59]: 59.5 µM | GI50 ([27]; BT-549): 15.9 µM | CC50 ([27]; BT-549, read-out: LC50 (the source's name)): 55.3 µM | GI50 [28]: 61.3 µM | CC50 [28, 59]: > 100 µM | GI50 ([29]; HCT-116): 11.8 µM | CC50 ([29]; HCT-116, read-out: LC50 (the source's name)): 49 µM | GI50 [30]: 15.4 µM | CC50 [30, 59]: 62.3 µM | GI50 [31]: 19.3 µM | CC50 [31, 59]: > 100 µM | GI50 [32]: 11.4 µM | CC50 [32, 59]: 62.8 µM | GI50 ([33]; OVCAR-8): 16.6 µM | CC50 ([33]; OVCAR-8, read-out: LC50 (the source's name)): 59.9 µM | GI50 [34]: 11.1 µM | LC50 (concentration killing 50% of cells) [34]: 60.4 µM | GI50 [35]: inactive | LC50 [35]: inactive | GI50 [36]: 18.8 µM | CC50 [36, 59]: 68.3 µM | GI50 [37]: 31.2 µM | CC50 [37, 59]: > 100 µM | GI50 ([38]; SK-OV-3): 47.3 µM | CC50 ([38]; SK-OV-3, read-out: LC50 (the source's name)): > 100 µM | GI50 [39]: 43.2 µM | CC50 [39, 59]: > 100 µM | GI50 [40]: 14.3 µM | CC50 [40, 59]: 53 µM | GI50 [41]: 30.1 µM | CC50 [41, 59]: > 100 µM | GI50 ([42]; RPMI-8226): 17 µM | CC50 ([42]; RPMI-8226, read-out: LC50 (the source's name)): > 100 µM | GI50 ([43]; SF-539): 16.7 µM | CC50 ([43]; SF-539, read-out: LC50 (the source's name)): 60.8 µM | GI50 [44]: 17.7 µM | CC50 [44, 59]: 84.1 µM | GI50 ([45]; OVCAR-3): 6.85 µM | CC50 ([45]; OVCAR-3, read-out: LC50 (the source's name)): 50.8 µM | GI50 [46]: 14.9 µM | CC50 [46, 59]: 60.9 µM | GI50 [47]: inactive | LC50 [47]: inactive | GI50 [48]: 9.79 µM | CC50 [48, 59]: > 100 µM | GI50 ([49]; UACC-257): 12 µM | CC50 ([49]; UACC-257, read-out: LC50 (the source's name)): 53.9 µM | GI50 [50]: 1710 nM | CC50 [50, 59]: 6.34 µM | GI50 [51]: 9.88 µM | CC50 [51, 59]: 54.3 µM | GI50 [52]: 16.4 µM | LC50 (concentration killing 50% of cells) [52]: 59.6 µM | GI50 [53]: 10.9 µM | CC50 [53, 59]: 62.7 µM | GI50 [54]: 10.5 µM | CC50 [54, 59]: 47.4 µM | GI50 [55]: 16.1 µM | CC50 [55, 59]: 73 µM | GI50 [56]: 23 µM | CC50 [56, 59]: > 100 µM | GI50 [57]: 13.6 µM | CC50 [57, 59]: > 100 µM | GI50 [58]: > 100 µM | CC50 [58, 59]: > 100 µM
